Experimental findings from ChEMBL document CHEMBL1759832, “Discovery of torezolid as a novel 5-hydroxymethyl-oxazolidinone antibacterial agent” (Eur J Med Chem, 2011) are described below.

What all share (assay type): functional
Experiment [1] has as its system Staphylococcus aureus. The experiment is described as follows: Antibacterial activity against methicillin-susceptible Staphylococcus aureus Smith infected po dosed ICR mouse assessed as protection against mouse mortality administered 1 hr after infection measured up to 7 days. An outline of the steps: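 Male outbred ICR mice (4-week-old, 18-20 g) infected intraperitoneally with S. aureus Smith, 2.9 × 10⁷ CFU/mouse in 5% mucin. Compounds given orally or intravenously 1 h after infection, eight mice per group. Mortality followed for 7 days. ED50 taken as the dose protecting 50% of infected mice from death.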

Another experiment concerns Enterococcus. In words: Antibacterial activity against vancomycin-resistant Enterococcus by agar dilution method. Put shortly:
(§1)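 MIC by CLSI agar dilution on Mueller-Hinton agar for S. aureus (MSSA, MRSA) and Enterococcus faecium (VRE).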

A further experiment concerns Haemophilus influenzae. The experiment is described as follows: Antibacterial activity against Haemophilus influenzae by agar dilution method. An outline of the steps:
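CLSI agar dilution; Haemophilus test medium used for H. influenzae; read-out MIC.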

The test system of experiment [2] is Staphylococcus aureus. In words: Antibacterial activity against methicillin-susceptible Staphylococcus aureus by agar dilution method. Put shortly:
as §1

The test system of experiment [3] is Staphylococcus aureus. The experiment is described as follows: Antibacterial activity against methicillin-resistant Staphylococcus aureus by agar dilution method. Put shortly: as §1
(In general: Agar dilution tests growth on a series of plates holding different concentrations.)

Molecules are shown by their SMILES. Values after ≈ are worked out from the molar mass of the structure shown. Bounds are passed on as bounds.

As to `Cc1nnc(-c2ccc(-c3ccc(N4C[C@H](CO)OC4=O)cc3F)cn2)o1`, the ED50 (commonly the midpoint of the dose-response relation) with Staphylococcus aureus [1] came out at 4.2 mg/kg. Moreover, the MIC against Enterococcus is 0.5 µg/mL (≈ 1.35 µM); with Haemophilus influenzae, 4 µg/mL (≈ 10.8 µM); against Staphylococcus aureus [2] it was 0.5 µg/mL (≈ 1.35 µM); against Staphylococcus aureus [3], 0.5 µg/mL (≈ 1.35 µM).
Take `Cn1nnc(-c2ccc(-c3ccc(N4C[C@H](COc5ccon5)OC4=O)cc3F)cn2)n1`: in the experiment with Staphylococcus aureus [1], the ED50 is over 30 mg/kg. Besides, the MIC in the experiment with Enterococcus came out at 0.25 µg/mL (≈ 0.572 µM); in the experiment on Staphylococcus aureus [2] it was 0.5 µg/mL (≈ 1.14 µM); with Staphylococcus aureus [3], 0.5 µg/mL (≈ 1.14 µM).
Consider `Cn1nnc(-c2ccc(-c3ccc(N4C[C@H](CF)OC4=O)cc3F)cn2)n1`, for which the MIC in the experiment with Enterococcus was determined as 1 µg/mL (≈ 2.69 µM); in the experiment with Haemophilus influenzae, 64 µg/mL (≈ 172 µM); against Staphylococcus aureus [2] it was 1 µg/mL (≈ 2.69 µM); in the experiment on Staphylococcus aureus [3], 1 µg/mL (≈ 2.69 µM).
For the molecule `COC[C@H]1CN(c2ccc(-c3ccc(-c4nnn(C)n4)nc3)c(F)c2)C(=O)O1`, the MIC against Enterococcus, in the experiment with Staphylococcus aureus [2] and against Staphylococcus aureus [3] was 2 µg/mL (≈ 5.2 µM) throughout.
In the case of `CNC[C@H]1CN(c2ccc(-c3ccc(-c4nnn(C)n4)nc3)c(F)c2)C(=O)O1`, the MIC in the experiment with Enterococcus, with Staphylococcus aureus [2] and in the experiment with Staphylococcus aureus [3] was 4 µg/mL (≈ 10.4 µM) each time.
`Cn1nnc(-c2ccc(-c3ccc(N4C[C@H](Cn5cncn5)OC4=O)cc3F)cn2)n1`: the ED50 in the experiment with Staphylococcus aureus [1] was over 30 mg/kg. Further, the MIC stood at 1 µg/mL (≈ 2.37 µM) with Enterococcus, 2 µg/mL (≈ 4.75 µM) in the experiment with Staphylococcus aureus [2] and 2 µg/mL (≈ 4.75 µM) in the experiment with Staphylococcus aureus [3].
Regarding `Cn1nnc(-c2ccc(-c3ccc(N4C[C@H](Cn5nccn5)OC4=O)cc3F)cn2)n1`, the MIC with Enterococcus, in the experiment with Staphylococcus aureus [2] and with Staphylococcus aureus [3] was 16 µg/mL (≈ 38 µM) throughout.
Take `Cn1nnc(-c2ccc(-c3ccc(N4C[C@H](Cn5ccnn5)OC4=O)cc3F)cn2)n1`: the ED50 with Staphylococcus aureus [1] is 5.74 mg/kg. Moreover, the MIC against Enterococcus came to 0.125 µg/mL (≈ 0.297 µM); against Haemophilus influenzae, 2 µg/mL (≈ 4.75 µM); in the experiment on Staphylococcus aureus [2] it was 0.25 µg/mL (≈ 0.593 µM); in the experiment with Staphylococcus aureus [3] it was 0.25 µg/mL (≈ 0.593 µM).
`COCC(=O)NC[C@H]1CN(c2ccc(-c3ccc(-c4nnn(C)n4)nc3)c(F)c2)C(=O)O1`: in the experiment with Staphylococcus aureus [1], the ED50 is 20.5 mg/kg. The MIC in the experiment with Enterococcus was 0.5 µg/mL (≈ 1.13 µM); against Haemophilus influenzae, 16 µg/mL (≈ 36.2 µM); against Staphylococcus aureus [2], 1 µg/mL (≈ 2.27 µM); with Staphylococcus aureus [3] it was 1 µg/mL (≈ 2.27 µM).
For `Cn1nnc(-c2ccc(-c3ccc(N4C[C@H](CNC(=O)c5ccco5)OC4=O)cc3F)cn2)n1`, in the experiment with Staphylococcus aureus [1], the ED50 was over 30 mg/kg. Also, the MIC against Enterococcus amounted to 0.5 µg/mL (≈ 1.08 µM); with Haemophilus influenzae it was 16 µg/mL (≈ 34.5 µM); with Staphylococcus aureus [2], 1 µg/mL (≈ 2.16 µM); against Staphylococcus aureus [3], 1 µg/mL (≈ 2.16 µM).
`Cn1nnc(-c2ccc(-c3ccc(N4C[C@H](CNC(=O)c5cccs5)OC4=O)cc3F)cn2)n1`: the ED50 in the experiment with Staphylococcus aureus [1] is over 30 mg/kg. The MIC against Enterococcus, against Staphylococcus aureus [2] and against Staphylococcus aureus [3] was 0.5 µg/mL (≈ 1.04 µM) each time.
`Cn1nnc(-c2ccc(-c3ccc(N4C[C@H](CNC(=O)CO)OC4=O)cc3F)cn2)n1`: in the experiment with Staphylococcus aureus [1], the 50% effective dose (ED50) was over 30 mg/kg. For the same molecule, the MIC against Enterococcus was 0.25 µg/mL (≈ 0.585 µM); against Staphylococcus aureus [2], 1 µg/mL (≈ 2.34 µM); against Staphylococcus aureus [3], 1 µg/mL (≈ 2.34 µM).
For `Cc1nnc(-c2ccc(-c3ccc(N4C[C@H](COc5ccon5)OC4=O)cc3F)cn2)o1`, the ED50 in the experiment on Staphylococcus aureus [1] came to 6.5 mg/kg. Besides, the MIC against Enterococcus was 0.5 µg/mL (≈ 1.14 µM); against Haemophilus influenzae, over 16 µg/mL; in the experiment with Staphylococcus aureus [2], 1 µg/mL (≈ 2.29 µM); against Staphylococcus aureus [3] it was 1 µg/mL (≈ 2.29 µM).
